Results on 21 compounds are retold here after ChEMBL document CHEMBL1121956, “Potential antitumor agents. 37. Organophosphorus derivatives of 9-anilinoacridine” (1982).

The test system of assay [1] is P388. In words: Concentration for inhibiting the growth of P-388 cells by 50% over 3 days was determined. It is filed as functional. Particulars: Mus musculus, P388, 72 h; read-out: ID50 (the source's name). In outline:
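Cytotoxicity was measured against cultured murine leukemia cells, P-388 and L1210, over 3 days of continuous drug exposure. Culture and drug-addition conditions follow an earlier report. The value is the drug concentration that inhibits growth by 50% over the 3 days.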

Another assay relates to L1210. In words: Concentration for inhibiting the growth of L1210 cells by 50% over 3 days was determined. Particulars: Mus musculus, L1210, 72 h; read-out: ID50 (the source's name). It is filed as functional.
A further assay relates to Nucleic Acid. The assay can be described thus: […] association constant for DNA binding to poly (dA.dT). Format: nucleic-acid assay. In a few lines:
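Association constant for binding to the synthetic polynucleotide poly(dA-dT). Measured by a method described in earlier work.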

Assay [2] concerns P388. The assay can be described thus: Percentage increase in life span was measured for P-388 cells […] after intraperitoneal administration of a dose of 65 mg/kg. Format: functional. Particulars: Mus musculus, P388, ip. In a few lines:
(§1)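 Mice received 10⁶ P-388 leukemia cells ip. Drug in 0.1 mL of 30% aqueous ethanol was injected ip on days 1, 5 and 9. Doses ran from a toxic level downward at 0.67-fold intervals, with 6 mice per group and 20–30 controls. The percentage increase in mean survival time over controls was taken at the optimal dose. ILS below 20% was treated as nonsignificant.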

Assay [3] relates to P388. The assay can be described thus: Percentage increase in life span was measured for P-388 cells […] after intraperitoneal administration of a dose of 30 mg/kg. Format: functional. Particulars: Mus musculus, P388, ip. In outline:
as §1

In assay [4] the test system is P388. In words: Percentage increase in life span was measured for P-388 cells […] after intraperitoneal administration of a dose of 250 mg/kg. It is filed as functional. The note with it: Mus musculus, P388, ip. In outline: as §1
Assay [5] has as its system P388. The assay can be described thus: Percentage increase in life span was measured for P-388 cells […] after intraperitoneal administration of a dose of 150 mg/kg. Particulars: Mus musculus, P388, ip. It is filed as functional. In outline:
as §1

For assay [6], the system named is P388. In words: Percentage increase in life span was measured for P-388 cells […] after intraperitoneal administration of a dose of 50 mg/kg. The note with it: Mus musculus, P388, ip. Format: functional. In outline: as §1
Assay [7] concerns P388. The assay can be described thus: Percentage increase in life span was measured for P-388 cells […] after intraperitoneal administration of a dose of 125 mg/kg. It is filed as functional. Particulars: Mus musculus, P388, ip. In outline: as §1
Assay [8] has as its system P388. The assay can be described thus: Percentage increase in life span was measured for P-388 cells […] after intraperitoneal administration of a dose of 66 mg/kg. Format: functional. Particulars: Mus musculus, P388, ip. In outline:
as §1

Assay [9] concerns P388. The assay can be described thus: Percentage increase in life span was measured for P-388 cells […] after intraperitoneal administration of a dose of 190 mg/kg. Format: functional. Particulars: Mus musculus, P388, ip. In a few lines:
as §1

Assay [10] deals with P388. In words: Percentage increase in life span was measured for P-388 cells […] after intraperitoneal administration of a dose of 110 mg/kg. It is filed as functional. Particulars: Mus musculus, P388, ip. In outline: as §1
Assay [11] concerns P388. The assay can be described thus: animal or person. The note with it: Mus musculus, P388, ip.
In assay [12] the test system is P388. The assay can be described thus: Percentage increase in life span was measured for P-388 cells […] after intraperitoneal administration of a dose of 8.9 mg/kg. Particulars: Mus musculus, P388, ip. It is filed as functional. In a few lines:
as §1

For assay [13], the system named is P388. The assay can be described thus: Percentage increase in life span was measured for P-388 cells […] after intraperitoneal administration of a dose of 33 mg/kg. It is filed as functional. The note with it: Mus musculus, P388, ip. In a few lines: as §1
The subject of assay [14] is P388. The assay can be described thus: Percentage increase in life span was measured for P-388 cells […] after intraperitoneal administration of a dose of 330 mg/kg. Format: functional. The note with it: Mus musculus, P388, ip. In a few lines: as §1

One may read the ILS as the gain in survival time of treated over control animals, in per cent. High values mean much gain in survival, low ones little gain in survival. Consider `CP(C)(=O)Nc1ccc(Nc2c3ccccc3nc3ccccc23)cc1`, for which the IC50 with P388 [1] worked out at 1 µM; in the assay on L1210, 1.3 µM. This compound returned a Log K in the assay with Nucleic Acid of 6.81. This compound also returned an increase in lifespan (ILS) at 65 mg/kg with P388 [2] of 18%.
In the case of `COP(=O)(O)Nc1ccc(Nc2c3ccccc3nc3ccccc23)cc1`, the IC50 in the assay with P388 [1] was 4 µM; in the assay on L1210 it was 2 µM. The compound also displayed a Log K in the assay with Nucleic Acid of 5.37.
As for `NP(=O)(O)Nc1ccc(Nc2c3ccccc3nc3ccccc23)cc1`, the IC50 turned out to be 2.8 µM in the assay with P388 [1] and 1.8 µM in the assay with L1210. In addition, the Log K in the assay with Nucleic Acid amounted to 4.83.
`COC(=O)Nc1ccc(Nc2c3ccccc3nc3ccccc23)cc1`: the figures for the IC50 with P388 [1] and in the assay with L1210 were 0.026 µM and 0.06 µM, respectively. Also, in the assay on P388 [3], the increase in lifespan (ILS) at 30 mg/kg worked out at 98%.
Regarding `O=P1(Nc2ccc(Nc3c4ccccc4nc4ccccc34)cc2)OCCO1`, the values for the IC50 in the assay with P388 [1] and with L1210 were 0.11 µM and 0.18 µM, respectively. Further, in the assay with Nucleic Acid, the Log K was determined as 6.52. Also, the increase in lifespan (ILS) at 30 mg/kg in the assay with P388 [3] is 54%.
For the compound `CNC(=O)Nc1ccc(Nc2c3ccccc3nc3ccccc23)cc1`, the IC50 stood at 0.086 µM in the assay with P388 [1] and 0.1 µM in the assay on L1210. In the assay with P388 [3], this compound gave an ILS at 30 mg/kg of 53%.
Consider `COP(=O)(Nc1cccc(Nc2c3ccccc3nc3ccccc23)c1)OC`, for which the IC50 was 1.4 µM in the assay on P388 [1] and 1.8 µM in the assay on L1210. This compound showed an increase in lifespan (ILS) at 250 mg/kg with P388 [4] of 34%. This compound had a Log K in the assay with Nucleic Acid of 5.66.
Take `CS(=O)(=O)Nc1ccc(Nc2c3ccccc3nc3ccccc23)cc1`: the values for the IC50 in the assay with P388 [1] and with L1210 were 0.04 µM and 0.035 µM, respectively. In the assay on P388 [5], the increase in lifespan (ILS) at 150 mg/kg stood at 93%.
As to `CN(C)P(=O)(Nc1ccc(Nc2c3ccccc3nc3ccccc23)cc1)N(C)C`, the results for the IC50 with P388 [1] and in the assay with L1210 were 1.3 µM and 1.5 µM, respectively. Moreover, the ILS at 50 mg/kg in the assay on P388 [6] came out at 29%. This compound yielded a Log K in the assay on Nucleic Acid of 6.08.
For the compound `COP(=O)(Cc1ccc(Nc2c3ccccc3nc3ccccc23)cc1)OC`, the IC50 in the assay with P388 [1] came out at 1.4 µM; in the assay on L1210, 0.67 µM. The Log K with Nucleic Acid came to 5.67. Moreover, in the assay with P388 [7], the increase in life span (ILS) at 125 mg/kg stood at 2%.
Turning to `O=P1(Nc2ccc(Nc3c4ccccc4nc4ccccc34)cc2)OCCCO1`, the IC50 in the assay on P388 [1] is 0.05 µM; with L1210, 0.11 µM. The same compound returned a Log K with Nucleic Acid of 6.78. In addition, the ILS at 30 mg/kg with P388 [3] amounted to 47%.
`CS(=O)(=O)Nc1cccc(Nc2c3ccccc3nc3ccccc23)c1`: the IC50 in the assay with P388 [1] is 0.09 µM; with L1210, 0.11 µM. The ILS at 66 mg/kg in the assay on P388 [8] was determined as 53%.
Consider `COP(=O)(NC(=O)c1ccc(Nc2c3ccccc3nc3ccccc23)cc1)OC`, for which the IC50 in the assay with P388 [1] is 4.8 µM; with L1210 it was over 0.035 µM. In addition, the ILS at 190 mg/kg in the assay with P388 [9] was found to be 12%. This compound also displayed a Log K in the assay with Nucleic Acid of 5.56.
For the compound `O=P1(Nc2ccc(Nc3c4ccccc4nc4ccccc34)cc2)NCCCO1` (stereo unspecified), the IC50 with P388 [1] was 0.45 µM; in the assay on L1210 it was 0.8 µM. This compound also registered an ILS at 50 mg/kg in the assay with P388 [6] of 9%. Besides, in the assay with Nucleic Acid, the Log K stood at 6.58.
On to `CCOP(=O)(Nc1ccc(Nc2c3ccccc3nc3ccccc23)cc1)OCC`, for which the IC50 with P388 [1] came out at 0.2 µM; in the assay on L1210 it was 0.23 µM. This compound also displayed a Log K with Nucleic Acid of 6.47. The ILS at 110 mg/kg with P388 [10] came to 28%.
`CC(=O)Nc1ccc(Nc2c3ccccc3nc3ccccc23)cc1`: the IC50 with P388 [1] turned out to be 0.054 µM; in the assay on L1210, 0.1 µM. Besides, the ILS at 30 mg/kg in the assay on P388 [3] was 57%.
Take `COc1cc(NS(C)(=O)=O)ccc1Nc1c2ccccc2nc2ccccc12` [AMSACRINE]: the IC50 in the assay on P388 [1] was 0.03 µM. In the assay with Nucleic Acid, this compound gave a Log K of 5.57. The compound also showed an ILS at 13.3 mg/kg with P388 [11] of 78%.
For `COc1cc(NP(=O)(OC)OC)ccc1Nc1c2ccccc2nc2ccccc12`, the IC50 was determined as 0.036 µM in the assay with P388 [1] and 0.07 µM in the assay on L1210. Also, the Log K in the assay on Nucleic Acid was found to be 5.64. In addition, the increase in lifespan (ILS) at 8.9 mg/kg in the assay with P388 [12] was 67%.
As to `COP(=O)(Nc1ccc(Nc2c3ccccc3nc3ccccc23)cc1)OC`, the IC50 came out at 0.01 µM with P388 [1] and 0.015 µM in the assay with L1210. Further, in the assay with P388 [13], the increase in lifespan (ILS) at 33 mg/kg came out at 74%. This compound showed a Log K with Nucleic Acid of 6.26.
Consider `CNP(=O)(NC)Nc1ccc(Nc2c3ccccc3nc3ccccc23)cc1`, for which the IC50 in the assay on P388 [1] was 2 µM; with L1210 it was 2.5 µM. The increase in life span (ILS) at 50 mg/kg in the assay with P388 [6] was 11%. Further, in the assay with Nucleic Acid, the Log K stood at 6.84.
Consider `CS(=O)(=O)Cc1ccc(Nc2c3ccccc3nc3ccccc23)cc1`, for which the IC50 in the assay with P388 [1] was found to be 0.27 µM; in the assay with L1210, 0.25 µM. Also, in the assay with Nucleic Acid, the Log K is 5.76. Moreover, the ILS at 330 mg/kg in the assay on P388 [14] turned out to be 49%.
